This is an account of results in ChEMBL document CHEMBL1140053, “Discovery of antimycobacterial spiro-piperidin-4-ones: an atom economic, stereoselective synthesis, and biological intervention” (J Med Chem, 2008).

In test [1] the test system is Mycobacterium tuberculosis. In words: Antimycobacterial activity against Mycobacterium tuberculosis H37Rv by agar dilution method. It counts as functional.
For test [2], the system named is Mycolicibacterium smegmatis. In words: Antimycobacterial activity against Mycobacterium smegmatis MC2 by agar dilution method. It counts as functional. (In general: In agar dilution the substance is mixed into plates at graded concentrations.)
The subject of the next test is Vero. In words: Cytotoxicity against african green monkey Vero cells after 72 hrs by MTT assay. It counts as cell-based. The settings on record: Chlorocebus sabaeus. (In general: Tetrazolium assays rely on reduction of a dye to a coloured formazan, in cell work by metabolically active cells.)
The test system of test [3] is Mycobacterium tuberculosis. In words: Antimycobacterial activity against Mycobacterium tuberculosis H37Rv ATCC 35801 infected in CD1 mouse assessed as bacterial load in lungs at 25 mg/kg, ip after 10 days. The format is functional. The settings on record: route intraperitoneal. Summed up:
(§1)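 Six-week-old female CD-1 mice, six per group, infected via caudal vein with approximately 10⁷ viable organisms. Intraperitoneal dosing at 25 mg/kg began 10 days post-inoculation and continued for 10 days. At 35 days post-infection, spleens and right lungs were homogenized and plated in serial 10-fold dilutions on 7H10 agar, incubated at 37 °C, 4 weeks. CFU compared with vehicle-treated controls.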

Test [4] deals with Mycobacterium tuberculosis. In words: Antimycobacterial activity against Mycobacterium tuberculosis H37Rv ATCC 35801 infected in CD1 mouse assessed as bacterial load in spleen at 25 mg/kg, ip after 10 days. It counts as functional. The settings on record: route intraperitoneal. A digest of the protocol:
as §1

The nature of test [5]: Selectivity index, ratio of IC50 for african green monkey Vero cells to MIC for mycobacterium. It counts as functional. Summed up:
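Selectivity index taken as IC50/MIC. IC50 comes from Vero cells exposed to serial dilutions up to 62.5 µg/mL for 72 h, with viability read by MTT conversion to formazan. MIC comes from agar dilution in Middlebrook 7H11 with OADC at pH 7.40, run in duplicate, and is the lowest concentration giving complete growth inhibition.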

Values after ≈ are worked out from the molar mass of the structure shown.

As usually defined, the MIC is the lowest concentration found to suppress growth. One may read the IC50 as the midpoint of a concentration-inhibition curve. Turning to `COc1ccccc1/C=C1\CN(C)C[C@@]2(C1=O)[C@@H](c1ccccc1OC)[C@@H]1CCCN1[C@@]21C(=O)Nc2ccccc21` (racemic), the MIC is 0.71 µg/mL (≈ 1.29 µM) in test [1] and 2.84 µg/mL (≈ 5.17 µM) in test [2]. The same compound registered an IC50 in the test with Vero of 114 µM.

For `CN1C/C(=C\c2cccs2)C(=O)[C@]2(C1)[C@@H](c1cccs1)[C@@H]1CCCN1[C@@]21C(=O)Nc2ccccc21` (racemic), the values for the MIC in test [1] and in test [2] were 0.38 µg/mL (≈ 0.757 µM) and 3.11 µg/mL (≈ 6.2 µM), respectively. In the test with Vero, the IC50 stood at 125 µM.

Regarding `CN1C/C(=C\c2ccc(F)cc2)C(=O)[C@]2(C1)[C@@H](c1ccc(F)cc1)[C@H](c1ccccc1)N[C@@]21C(=O)Nc2ccccc21` (racemic), the minimal inhibitory concentration (MIC) in test [1] amounted to 0.07 µg/mL (≈ 0.125 µM); in test [2], 0.69 µg/mL (≈ 1.23 µM). In addition, the log10cfu in test [3] amounted to 6.01; in test [4], 5.2. Further, 111 µM corresponded to half-maximal inhibition in the test with Vero (IC50). The “Selectivity Index” value in test [5] is 1634.

On to `CN1C/C(=C\c2ccccc2Cl)C(=O)[C@]2(C1)[C@@H](c1ccccc1Cl)[C@@H]1CCCN1[C@@]21C(=O)Nc2ccccc21` (racemic), for which the figures for the MIC in test [1] and in test [2] were 0.35 µg/mL (≈ 0.627 µM) and 5.69 µg/mL (≈ 10.2 µM), respectively. In the test with Vero, this compound displayed an IC50 of 114 µM.

As to `CN1C/C(=C\c2ccccc2)C(=O)[C@]2(C1)[C@@H](c1ccccc1)[C@H](c1ccccc1)N[C@@]21C(=O)Nc2ccccc21` (racemic), the MIC stood at 0.74 µg/mL (≈ 1.41 µM) in test [1] and 2.97 µg/mL (≈ 5.65 µM) in test [2]. Moreover, the 50% inhibitory concentration (IC50) in the test on Vero stood at 119 µM.

In the case of `Cc1ccc(/C=C2\CN(C)C[C@@]3(C2=O)[C@@H](c2ccc(C)cc2)[C@H](c2ccccc2)N[C@@]32C(=O)Nc3ccccc32)cc1` (racemic), the results for the MIC in test [1] and in test [2] were 0.71 µg/mL (≈ 1.28 µM) and 2.82 µg/mL (≈ 5.09 µM), respectively. In the test on Vero, this compound had an IC50 of 113 µM.

For the compound `COc1ccc(/C=C2\CN(C)C[C@@]3(C2=O)[C@@H](c2ccc(OC)cc2)[C@H](c2ccccc2)N[C@@]32C(=O)Nc3ccccc32)cc1` (racemic), the results for the MIC in test [1] and in test [2] were 0.67 µg/mL (≈ 1.14 µM) and 1.33 µg/mL (≈ 2.27 µM), respectively. This compound registered a concentration for half-maximal inhibition (IC50) in the test with Vero of 107 µM.

For the compound `CN1C/C(=C\c2cccc3ccccc23)C(=O)[C@]2(C1)[C@@H](c1cccc3ccccc13)[C@@H]1CCCN1[C@@]21C(=O)Nc2ccccc21` (racemic), the MIC in test [1] amounted to 2.65 µg/mL (≈ 4.49 µM); in test [2] it was 10.6 µg/mL (≈ 18 µM). The compound also gave an IC50 with Vero of 106 µM.

As for `CN1C/C(=C\c2ccc(F)cc2)C(=O)[C@]2(C1)[C@@H](c1ccc(F)cc1)[C@@H]1CCCN1[C@@]21C(=O)Nc2ccccc21` (racemic), the MIC was 2.97 µg/mL (≈ 5.65 µM) in test [1] and 23.8 µg/mL (≈ 45.3 µM) in test [2]. Also, in the test on Vero, the IC50 is 119 µM.

In the case of `NNC(=O)c1ccncc1` [ISONIAZID], the MIC in test [1] is 0.36 µg/mL (≈ 2.63 µM); in test [2] it was 45.6 µg/mL (≈ 332 µM). For the same compound, the log10cfu in test [3] came out at 5.61; in test [4], 4.92.
